Compounds with a hit are over-represented: about 2.3% of the library has one in this group of screens.
TPT1 inh = inhibitors of Candida albicans tRNA 2'-phosphotransferase TPT1; inhibition, % at 5 µM; AID 1962; 300,000 compounds, 0.81% hits; recombinant caTPT1, FP RNA substrate dephosphorylation;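 active = inhibition above the mean of all tested compounds plus 3 SD, set per screening campaign, cut at about 24% in these data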;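 also: plate controls were DMSO alone for no effect and ferristatin control at 100 nM for full effect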
Rpn11 block = blocks the human proteasome subunit Rpn11; 360,000 compounds, 0.59% hits; inhibition, % at 20 µM; O00487; human 26S proteasome, Ub4-pepOG fluorescence polarization; 20S core pre-blocked with epoxomicin;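 active = inhibition at 20 µM, scaled to each plate's controls, above about 33%, limit read from the data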
CSN deneddyl inh = blocks human CSN-mediated cullin deneddylation. Purified CSN, SCF-Nedd8-OG deneddylation, fluorescence polarization. inhibition, % at 12.5 µM. Q92905. 360,000 compounds, 0.38% hits;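 active = pattern-corrected inhibition above about 35%, with an unprinted fluorescence ratio check between 0.5 and 1.5, limit read from the data, passing the limit was not always enough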;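 also: 0% = enzyme with substrate and 100% = substrate without enzyme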
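Test system: purified human Csn5 enzyme expressed in HEK293T cells. Amount: 0.24 nM enzyme. Reagent: SCFSkp2-Nedd8OG substrate at 10 nM final. Schedule: 90 min incubation of compound, enzyme and substrate at room temperature. Detection: fluorescence polarization. Read-out: % inhibition of substrate cleavage by Csn5.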
HNF4A DNA FP = change in binding of human HNF4 alpha to DNA. P41235. HNF4a-FITC DNA binding, fluorescence polarization, 1 h. activity change, % at 10 µM. 360,000 compounds, 0.3% hits. AID 1224865; in the data active = activity change above about 30%, passing the limit was not always enough
Target sequence (P41235 whole entry, looked up): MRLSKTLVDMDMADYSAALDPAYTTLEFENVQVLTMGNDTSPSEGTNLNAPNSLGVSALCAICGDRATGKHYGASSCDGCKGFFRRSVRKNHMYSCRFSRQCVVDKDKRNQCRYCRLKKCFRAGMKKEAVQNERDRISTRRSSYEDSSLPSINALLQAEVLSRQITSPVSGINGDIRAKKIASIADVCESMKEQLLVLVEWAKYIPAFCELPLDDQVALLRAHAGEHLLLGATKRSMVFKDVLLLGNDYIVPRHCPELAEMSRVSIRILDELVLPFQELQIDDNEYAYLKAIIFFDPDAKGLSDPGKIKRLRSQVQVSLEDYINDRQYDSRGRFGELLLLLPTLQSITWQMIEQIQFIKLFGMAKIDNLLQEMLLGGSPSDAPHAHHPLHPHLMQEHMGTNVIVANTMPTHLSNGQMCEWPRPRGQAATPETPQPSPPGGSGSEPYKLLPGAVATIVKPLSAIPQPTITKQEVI
Myeloid diff MLP = myeloid differentiation induction; 360,000 compounds, 1% hits; ER-HoxA9 myeloid progenitors, lysozyme-GFP differentiation, flow cytometry; AID 624256; calls only at 10 µM;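 active = normalized GFP-positive differentiation at or above the plate's own cutoff, the solvent-only control mean plus 3 SD; inconclusive = no clear call, values can overlap the other calls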;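 also: cells exposed to compound for four days before flow analysis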
Rpn11 inh conf = Rpn11 inhibition confirmation, single concentration. shares compounds with Rpn11 block. purified human 26S proteasome, Ub4-pepOG fluorescence polarization; proteasome pretreated with epoxomicin. inhibition, % at 20 µM. 1,900 compounds, 29% hits. AID 602318
MMP-2 counter = counter-screen for RPN11 inhibitors: inhibition of human MMP-2; shares compounds with Rpn11 block; recombinant MMP-2, FRET peptide cleavage fluorescence; inhibition, % at 20 µM; 1,900 compounds, 4% hits; AID 602330;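 also: human MMP-2 activated beforehand with APMA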
Thrombin inh = blocks bovine thrombin, flagging nonselective RPN11 hits; AID 602333; shares compounds with Rpn11 block; 1,900 compounds, 13% hits; inhibition, % at 20 µM; bovine thrombin cleavage of Ub4-pepOG, fluorescence polarization;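 active = mean inhibition at least 40% at 20 µM, or signal 3 deviations below plate average, so some actives read negative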;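 also: plate controls were thrombin with DMSO for no effect and buffer wells lacking thrombin for full effect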
* marks the source's active call; other numbers are inactive results; i = inactive; ? = inconclusive; / = no result shown; + = active, no number. Rule as the data show it, unless noted: active = inhibition above about 40%; inactive = the rest.

SMILES | TPT1 inh | Rpn11 block | CSN deneddyl inh | HNF4A DNA FP | Myeloid diff MLP | Rpn11 inh conf | MMP-2 counter | Thrombin inh
O=C(NCc1ccc(Cl)cc1)c1ccc(OCC2CCCO2)cc1 (stereo not drawn) | -2 | 37* | 1 | -7 | i | -3 | -17 | -10
Cc1ccc(C(C(=O)NC(C)(C)C)N(CC2CCCO2)C(=O)c2csnn2)cc1 (stereo not drawn) | 0 | 1 | 2 | -1 | i | / | / | /
COC(=O)c1ccc(NC(=O)c2ccccc2-c2ccccc2C(=O)O)cc1 | -4 | 2 | -5 | 0 | i | / | / | /
CC(NC(=O)COC(=O)C1CCN(c2ccc(C(F)(F)F)cn2)CC1)c1ccc(F)cc1 (stereo not drawn) | / | 7 | -2 | 1 | i | / | / | /
COc1ccc(/C=C2/SC(=S)N(CCCC(=O)Nc3ccc(O)cc3)C2=O)cc1OC | 19 | 45* | 5 | 18 | i | 61* | -10 | 42*
C=CCn1c(O)c(C=Nc2ccccc2)sc1=S | 7 | 8 | 0 | -1 | i | / | / | /
CCOc1ccc2nc(NCCO)[nH]c2c1 | 3 | -1 | -4 | 1 | i | / | / | /
COc1ccc(NC(=O)CN(C)S(=O)(=O)c2ccc(Cl)cc2)c([N+](=O)[O-])c1 | 7 | 39* | 11 | 5 | i | 34 | -16 | -3
COc1ccc2ncc(S(=O)(=O)c3ccccc3)c(N3CCN(c4ccccc4)CC3)c2c1 | 5 | -3 | -3 | 0 | i | / | / | /
COc1ccc(NC(=O)CC(C)C)c([N+](=O)[O-])c1 | -3 | 3 | -6 | 6 | i | / | / | /
C#CCOCCOCCOCCNc1nc(N2CCN(C(=O)[C@H](Cc3cc4ccccc4[nH]3)n3cc([C@@H](N)CC(C)C)nn3)CC2)nc(N2CCN(C(=O)[C@H](Cc3cc4ccccc4[nH]3)n3cc([C@@H](N)CC(C)C)nn3)CC2)n1 | 0 | 68* | 50* | 25 | i | 33 | 1 | -5
COc1ccc(/C=c2/sc3n(c2=O)C(c2ccccc2OC)C2=C(N=3)c3ccccc3CC2)cc1O (stereo not drawn) | 18 | 48* | 8 | 20 | i | 25 | 23 | 0
CN1CCN(S(=O)(=O)c2cccc(C(=O)Nc3sc4c(c3C(N)=O)CCCC4)c2)CC1 | 2 | 90* | 1 | 0 | i | 6 | 25 | -3
Cc1c(NC(=O)c2cccc(-c3cc4ccccc4oc3=O)c2)cccc1-c1nc2ncccc2o1 | 2 | 138* | 13 | 3 | i | 110* | -27 | 0
COc1cc(/C=C2/SC(=S)N(CC(=O)Nc3nc4ccccc4s3)C2=O)cc(OC)c1OC | 17 | 51* | 11 | 12 | i | 52* | 16 | 28
O=C(NCCCN1CCCC1)c1ccc(CS(=O)(=O)c2ccc(Br)cc2)o1 | 2 | 13 | 2 | 12 | i | / | / | /
CCC(=O)N1CCCC(C)(C(=O)NS(=O)(=O)c2cccs2)C1 (stereo not drawn) | / | -8 | -3 | 0 | i | / | / | /
COC(=O)c1ccc(CSc2ncnc3c2sc2nc(N4CCOCC4)c4c(c23)CCCC4)o1 | 0 | 41* | 16 | 9 | i | 24 | 19 | -3
COc1ccc(OCC(=O)Nc2cc(-c3nn4c(C)nnc4s3)ccc2C)cc1 | 1 | 51* | 11 | 42* | i | 19 | -20 | -4
CCc1c(Cl)nc(N)nc1Nc1ccccc1C | / | 76* | 0 | 25 | i | -31 | -14 | -19
Cc1ccc(-c2nn(-c3cccc(F)c3)cc2CNCc2cccnc2)o1 | 7 | 48* | 4 | 22 | i | 24 | -13 | 21
CC(C)C(=O)Nc1ccc(NC(=O)c2cc3ccccc3o2)cc1 | -4 | 177* | -2 | 16 | i | -3 | -19 | -1
N#Cc1c(-c2ccco2)cc(C2CC2)nc1N | 6 | 42* | 17 | 23 | i | -7 | -54 | -4
O=C(Nc1ccccc1)c1cc(S(=O)(=O)N2CCSCC2)ccc1Cl | 1 | -8 | 1 | 1 | i | / | / | /
COc1ccc(/C=C2\CC/C(=C\c3ccc(OC)c(OC)c3)C2=O)cc1OC | 3 | -8 | 15 | 7 | i | / | / | /
SMILES | TPT1 inh | Rpn11 block | CSN deneddyl inh | HNF4A DNA FP | Myeloid diff MLP | Rpn11 inh conf | MMP-2 counter | Thrombin inh
CC1(C)Cc2c(cnn2-c2cccc(F)c2)C(NC(=O)CSc2ccncc2)C1 (stereo not drawn) | 3 | 2 | 1 | -1 | i | / | / | /
CCOC(=O)[C@]12CCCC=C1N(Cc1ccco1)C(=O)[C@H](CC(=O)NCCc1ccccc1OC)C2 | / | / | 5 | 4 | i | / | / | /
COc1ccc(N2C(=O)CCC(C(=O)Nc3cccc(C)n3)C2c2ccc(OC)c(OC)c2)cc1 (stereo not drawn) | -3 | + | 7 | -4 | i | -11 | -36 | -8
COc1cc(-c2cc(-c3ccc(F)cc3)nc(N)c2C#N)ccc1O | -1 | 97* | -8 | 83* | i | 0 | -12 | -7
COC(=O)[C@]12CCCCC=C1N(Cc1ccc3c(c1)OCO3)C(=O)[C@H](CC(=O)N1CCN(C(=O)C3CC3)CC1)C2 | / | / | 4 | -4 | i | / | / | /
CCc1c(Cl)nc(N)nc1Nc1ccccc1Cl | / | 0 | -4 | -2 | i | / | / | /
COc1ccc(-n2nnnc2C2(C)CCC(=O)N2Cc2ccccc2)cc1 (stereo not drawn) | / | / | 0 | 3 | i | / | / | /
CC1=C(C)CC2C(C1)C(=O)c1ccc(Br)cc1S2(=O)=O (stereo not drawn) | / | 2 | -6 | 0 | i | / | / | /
O=C(CCN1CCc2ccccc2C(c2ccccc2)C1)c1ccc2c(c1)OCCO2 (stereo not drawn) | -5 | 57* | 3 | -1 | i | -13 | -29 | -12
CN1CCN(C(=O)c2cccc(S(=O)(=O)N3CCCC3)c2)CC1 | / | 0 | 1 | 0 | i | / | / | /
CCOc1cc2c(cc1C=O)OC(C)C2 (stereo not drawn) | 0 | 4 | 3 | 5 | i | / | / | /
O=c1[nH]c(-c2ccc3c(c2)OCO3)nc2c1sc(=S)n2-c1ccccc1 | 3 | 63* | 3 | -17 | i | 38 | -15 | 23
COc1ccc(/C=C2\SC(=S)N(CCCC(=O)Nc3ccc(C(=O)O)cc3)C2=O)cc1OC | 23 | 56* | 8 | 21 | i | 67* | -24 | 52*
CC1CCN(c2nc(-c3cccnc3)nc3scc(-c4ccccc4)c23)CC1 | -1 | 18 | 3 | 3 | i | / | / | /
O=C(NCCc1ccccc1)C1Cc2c(-c3ccc(Cl)cc3)ccnc2O1 (stereo not drawn) | / | -6 | 0 | 0 | i | / | / | /
Cc1ccccc1OCCCC(=O)NCc1ccco1 | -4 | 8 | -5 | 2 | i | / | / | /
COc1ccc(-n2c(C)cc(/C=C3\C(=N)N4N=C(CC(=O)N5CCOCC5)SC4=NC3=O)c2C)c(OC)c1 | 18 | 43* | 4 | 14 | i | 17 | 13 | 4
c1ccc(CNc2ncnc3c2cnn3-c2ccccc2)cc1 | -2 | -14 | 4 | -2 | ? | / | / | /
